# Only some compounds are listed: those with a hit (about 2.6% of all), similar ones and a draw of the others.
# core dimer inh: blocks dimerization of HCV core protein | AID 1899 | TR-FRET GST/Flag-core106 dimerization, 1536-well | inhibition, % at 5 µM | hit rate 0.33% among 300,000;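 active = inhibition above the mean of all tested compounds plus 3 SD, set per screening campaign, cut at about 45% in these data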
#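 Assay system: tagged HCV core106 pair (GST and Flag); medium: KF-containing HEPES buffer, pH 7.45, DTT, CHAPS, BSA; also added: Eu donor and XL665 acceptor anti-tag antibodies; dosing: 5 µM single dose; timing: compound-protein-antibody incubation 4 h at 22.5 °C; signal: TR-FRET 671 and 617 nm emission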
# ABHD5-PLIN5 inh: blocks binding of human ABHD5 to perilipin-5; Q00G26+Q8WTS1; Split G. princeps luciferase complementation, luminescence, 4 h; inhibition, % at 4 µM; hit rate 0.78% among 360,000; AID 602281;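 active = inhibition above the mean inhibition across every tested compound plus 3 SD, cut at about 22% in these data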;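 also: 0% = DMSO only wells and the 100% control is not disclosed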
# Target sequence (Q00G26 whole entry, looked up): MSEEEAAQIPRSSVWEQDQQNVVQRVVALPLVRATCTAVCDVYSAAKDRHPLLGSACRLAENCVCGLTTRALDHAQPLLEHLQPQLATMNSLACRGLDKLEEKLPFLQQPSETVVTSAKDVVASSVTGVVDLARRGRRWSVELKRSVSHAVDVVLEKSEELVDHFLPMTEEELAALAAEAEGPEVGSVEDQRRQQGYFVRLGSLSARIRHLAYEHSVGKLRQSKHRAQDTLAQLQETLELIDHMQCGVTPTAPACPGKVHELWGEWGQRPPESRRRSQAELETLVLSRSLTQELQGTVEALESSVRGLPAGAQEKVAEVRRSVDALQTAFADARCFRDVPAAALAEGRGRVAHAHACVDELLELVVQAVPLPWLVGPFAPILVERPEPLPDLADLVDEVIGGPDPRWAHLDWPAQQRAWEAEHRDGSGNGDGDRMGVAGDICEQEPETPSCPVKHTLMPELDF
# Target sequence (Q8WTS1 whole entry, looked up): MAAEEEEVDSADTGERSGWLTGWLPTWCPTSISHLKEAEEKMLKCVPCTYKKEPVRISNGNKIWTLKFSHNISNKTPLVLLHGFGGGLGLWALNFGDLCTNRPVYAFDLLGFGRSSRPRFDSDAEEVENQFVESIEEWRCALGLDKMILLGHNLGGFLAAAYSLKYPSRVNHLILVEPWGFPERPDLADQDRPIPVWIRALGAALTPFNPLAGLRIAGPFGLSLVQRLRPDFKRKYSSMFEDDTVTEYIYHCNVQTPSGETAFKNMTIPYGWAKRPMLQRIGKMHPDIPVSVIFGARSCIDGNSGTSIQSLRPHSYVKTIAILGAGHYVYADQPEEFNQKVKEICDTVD
# rCAG RNA binder: r(CAG) repeat RNA binding. AID 651821. TO-PRO-1 dye displacement fluorescence. inhibition, % at 3 µM. hit rate 1.3% among 370,000;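 active = inhibition above the plate cutoff, the mean of all test compounds on that plate plus 3 SD, cut at about 35% in these data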;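 also: 0% = DMSO alone and 100% = 100 µM mitoxantrone as full dye displacement; higher means more dye released from RNA so lower well fluorescence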
# NadD inh: inhibitors of Staphylococcus aureus NadD; purified NadD enzyme, colorimetric absorbance read-out; inhibition, % at 20 µM; hit rate 0.78% among 360,000; AID 602399; in the data active = inhibition above about 26%
# NadD inh conf: NadD (S. aureus) inhibition, single concentration confirmation. inhibition, % at 20 µM. shares compounds with NadD inh. hit rate 13% among 2,000. purified S. aureus NadD, colorimetric enzyme assay; in the data active = inhibition mostly above about 42%, no sharp cut-off; inactive = mostly below about 42%
# Numbers without * were called inactive; . = no result given.
SMILES,core dimer inh,ABHD5-PLIN5 inh,rCAG RNA binder,NadD inh,NadD inh conf
Cc1ccc(Nc2nnc(C3C(=O)N(C)C4(C)CC3c3cc(Br)ccc3O4)s2)cc1 (configuration not stated),15,-5,3,28*,4
COc1ccc(-n2cccc2/C=C/[N+](=O)[O-])cc1,36,12,21,30,.
Cc1ccccc1CSCC1Nc2ccc(C(=O)NCCc3ccccc3)cc2NC1=O (configuration not stated),.,-5,21,45*,74*
CCOCCC(=O)Nc1ccc2c(c1)c(=O)n(C)n2-c1ccccc1F,.,2,1,0,.
Cc1sc(NC(=O)Cc2ccc3c(c2)OCO3)nc1-c1ccc2c(c1)CCN2C(=O)c1cccc(F)c1,28,-4,24,34*,20
CSc1nsc(/C=C/Nc2cccc(Cl)c2)c1C#N,6,-2,34,32*,0
Cc1cc(NS(=O)(=O)c2ccc(NC(=O)/C=C/c3ccccc3)cc2)no1,-2,-7,30,0,.
CCCCCC(=O)Nc1nc(C)c(-c2csc(Nc3cc(Cl)ccc3C)n2)s1,-44,-9,30,22,.
C/C(CCC12CC3CC(CC(C3)C1)C2)=N\NC(N)=S,0,-6,-1,34*,44
COc1ccc(-c2[nH]n(-c3ccc([N+](=O)[O-])cc3)c(=O)c2C=NCc2ccncc2)cc1,10,3,21,29*,4
COc1ccc(-c2[nH]ncc2CN2CCCCCCC2)c(OC)c1,-2,-6,1,30*,15
O=C(CCSc1ccc(Cl)cc1)c1ccco1,-3,1,-2,-12,.
Cc1ccc2cc(C#N)c(N3CCCC3)nc2c1C,7,-3,11,34*,2
O=C(N[C@H](Cc1ccccc1)C(=O)NCCN1CCOCC1)[C@H]1O[C@@H](n2ccc(=O)[nH]c2=O)[C@H](O)[C@@H]1O,.,.,2,.,.
Nc1nc(COc2ccccc2C=O)nc(Nc2ccccc2)n1,11,-1,3,29*,36*
N#Cc1c(NC2CCCCC2)nc(-c2ccco2)c2c1CCCC2,20,20,.,38*,10
CCOC(=O)c1cc(-c2cccc(O)c2)oc1C,.,-10,2,-4,.
O=C(c1ccc(F)cc1)n1ccc2ccc(-c3ccc4ccn(Cc5ccccc5)c4c3)cc21,.,.,12,.,.
C[C@@H]1CN([C@@H](C)CO)C(=O)Cc2cc(NC(=O)Nc3cccc4ccccc34)ccc2O[C@@H]1CN(C)Cc1ccc(C(F)(F)F)cc1,.,-13,10,31*,9
N#C/C(=C\c1cccc(Oc2ccc(C(F)(F)F)cc2[N+](=O)[O-])c1)c1nc2ccccc2[nH]1,8,3,18,38*,10
CC(C)NC(=O)N[C@@H]1C[C@@H]2O[C@H](CO)CC[C@@H]2O[C@@H]1CCc1ccc(-c2ccccc2F)cc1,.,.,2,.,.
O=C(CC1c2cc(F)ccc2C=C(c2ccsc2)N1c1ccc(C#CCCO)cc1)c1ccco1 (configuration not stated),.,8,11,27,.
COc1ccc2nc(Nc3ccc4c(c3)OCO4)sc2c1,-6,-4,10,4,.
O=C/C(=C\Nc1ccc(Cl)cn1)c1nc2cc(Cl)ccc2o1,4,-1,4,38*,8
CCOC(=O)c1sc2nc3c(SCC(=O)O)cc(C(=O)c4cc(F)ccc4O)cn3c(=O)c2c1C,21,-4,28,33*,34
SMILES,core dimer inh,ABHD5-PLIN5 inh,rCAG RNA binder,NadD inh,NadD inh conf
CC(=O)c1cccc(S(=O)(=O)N2CCCC(c3nc4c(nnn4Cc4cccc(Cl)c4)c(=O)[nH]3)C2)c1 (configuration not stated),31,-2,16,46*,24
CCOC1=C2[C@H](c3cccs3)N(S(=O)(=O)c3ccc(C)cc3)C[C@H]2n2c(=O)n(-c3ccccc3)c(=O)n2C1,.,8,8,13,.
O=C(N[C@@H]1C/C=C\C[C@H](CC(=O)N(CCO)Cc2ccccc2)C(=O)N[C@@H](Cc2c[nH]c3ccccc23)COC1=O)OCC1c2ccccc2-c2ccccc21,.,6,15,34*,23
COc1cc(/C=C/C(=O)CC(=O)/C=C/c2ccc(O)c(OC)c2)ccc1O,36,32*,27,56*,52*
CCc1cc(=O)oc2cc(C)cc(OCC(=O)NC(Cc3c[nH]c4ccc(O)cc34)C(=O)O)c12 (configuration not stated),4,8,6,4,.
Cc1nc(NC(=O)c2ccco2)sc1-c1csc(Nc2ccc(Cl)cc2Cl)n1,1,-16,48*,53*,28
CCn1nc(NS(=O)(=O)c2cccc3nonc23)c2cc3ccc(C)cc3nc21,-16,-3,.,9,.
CN1Cc2nnn(Cc3ccccc3)c2-c2cc(N3CCCCC3)ccc2S1(=O)=O,.,.,4,.,.
C=CCOc1c(/C=N\NC(N)=O)cccc1OC,-1,0,-3,1,.
Nc1sc(-c2ccccc2)cc1C(=O)N1CCNCC1,.,-21,7,.,.
COc1ccccc1-c1cc(C(=O)N/N=C/C=C/c2ccccc2[N+](=O)[O-])c2ccccc2n1,14,-2,20,38*,30
CC(=NNC(=O)CSc1nnc(-c2ccccc2)n1-c1ccccc1)c1ccc2ccccc2c1,.,.,12,.,.
CC1(C)Cc2c(c(N3CCOCC3)nc3sc4c(NN)ncnc4c23)CS1,-6,-2,3,34*,1
CCc1cc2c(=O)c(-c3cnn(-c4ccccc4)c3)c(C)oc2cc1OCC(=O)Nc1ccc(F)c(F)c1,6,-2,3,33*,7
C[C@@H]1CN([C@@H](C)CO)C(=O)CCCn2nncc2CO[C@H]1CN(C)S(=O)(=O)c1ccccc1C#N,.,-1,4,-2,.
Fc1ccc(-c2nc3c(Cl)cc(C(F)(F)F)cn3c2Cc2ccsc2)cc1,.,-2,28,9,.
O=C(NCc1ccco1)C1CCCN(S(=O)(=O)c2ccc([N+](=O)[O-])cc2)C1 (configuration not stated),.,.,1,.,.
O=C(CN1CCN(c2nc(-c3ccccc3)cs2)CC1)Nc1ccc(Cl)c(Cl)c1,.,.,4,.,.
COCCN1Cc2cc(C(=O)OC)c3c(c2C1=O)c1ccccc1n3S(=O)(=O)c1ccc(C)cc1,.,.,17,.,.
Cc1cccc2sc(NC(=O)C3CCN(S(=O)(=O)c4cc([N+](=O)[O-])ccc4Cl)CC3)nc12,49*,8,24,46*,6
COc1cc2nc(N3CCNCC3)nc(N)c2cc1OC,9,6,-2,34*,19
CCOc1ccc(S(=O)(=O)N(CC(=O)N/N=C/c2ccc(-c3ccc([N+](=O)[O-])cc3)o2)c2ccccc2)cc1,75*,1,33,41*,13
COCCCNC(=O)C[C@H]1C[C@@]2(C(=O)OC)C(=C[C@H](C(C)C)O[C@@H]2C2CC2)N(Cc2ccc3c(c2)OCO3)C1=O,.,.,0,.,.
O=C(COC(=O)c1ccc(Br)o1)Nc1nc2c(F)c(F)c(F)cc2s1,30,12,25,34*,28
CCN(CC)c1ccc(C(=O)NNC(=O)CCl)cc1,1,-2,5,-9,.

# Screening results: PubChem BioAssay, several laboratories
